Experimental data as given in ChEMBL document CHEMBL1629700, “Assessment of oritavancin serum protein binding across species” (Antimicrob Agents Chemother, 2010).

Columns and labels:
Staphylococcus aureus [1] = experiment: Antibacterial activity against Staphylococcus aureus ATCC 29213 grown in CAMHB medium by broth microdilution method in presence of 50 ug/ml CaCl2 and 95% dog serum; format: functional
Outline: (§1)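 Broth microdilution MIC run in a matrix of 95% pooled serum, or 95% ultrafiltrate of that serum (50 kDa cutoff, albumin excluded), plus 5% CAMHB. Arithmetic dilutions ran from 20 to 0.3 μg/ml in CAMHB with 50 μg/ml CaCl2. Means came from 8 replicates (mouse 4 to 8). Beagle dog serum was used for dog.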

Staphylococcus aureus [2] = experiment: Antibacterial activity against Staphylococcus aureus ATCC 29213 grown in CAMHB medium by broth microdilution method in presence of 50 ug/ml CaCl2 and 95% rat serum; format: functional; outline: as §1
[3] = Protein binding in mouse serum by broth microdilution method; format: ADME, cell-free; details: read-out: PB (converted)
Outline: (§2)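 Pooled serum (dog: beagle) and its ultrafiltrate (50 kDa cutoff, excludes albumin) were used. Broth microdilution MICs against S. aureus ATCC 29213 were read with arithmetic drug dilutions, made in CAMHB with 0.002% polysorbate-80, in 95% serum or 95% ultrafiltrate plus 5% CAMHB. % bound = (1 − mean MIC ultrafiltrate/mean MIC serum) × 100. Human, rat and dog used 8 replicates; mouse used 4–8.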

Staphylococcus aureus [4] = experiment: Ratio of MIC for Staphylococcus aureus ATCC 29213 grown in CAMHB medium in presence of 95% dog serum to MIC for Staphylococcus aureus ATCC 29213 in presence of 95% dog serum ultrafiltrate; format: functional
Outline: (§3)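 The fold increase is the mean arithmetic broth microdilution MIC in 95% serum (plus 5% CAMHB) divided by the mean MIC in 95% serum ultrafiltrate (plus 5% CAMHB). The ultrafiltrate was prepared with a 50 kDa cutoff that excludes albumin. Replicates were 8 per condition, or 4 to 8 for mouse. The same data give % bound = (1 − MIC ultrafiltrate/MIC serum) × 100.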

[5] = Protein binding in dog serum by broth microdilution method; format: ADME, cell-free, Canis lupus familiaris; details: read-out: PB (converted); outline: as §2
[6] = Protein binding in rat serum by broth microdilution method; format: ADME, cell-free; details: read-out: PB (converted); outline: as §2
Staphylococcus aureus [7] = experiment: Antibacterial activity against Staphylococcus aureus ATCC 29213 grown in CAMHB medium by broth microdilution method in presence of 50 ug/ml CaCl2; format: functional
Outline: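 Broth microdilution per CLSI M7-A8 in cation-adjusted Mueller-Hinton broth with 50 μg/ml CaCl2. Arithmetic dilution steps of 5 μg/ml from 20 to 10 μg/ml, 1 μg/ml from 10 to 2, 0.5 μg/ml from 2 to 1, and 0.1 μg/ml from 1 to 0.3 μg/ml. Mean of 8 replicates.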

Staphylococcus aureus [8] = experiment: Ratio of MIC for Staphylococcus aureus ATCC 29213 grown in CAMHB medium in presence of 95% rat serum to MIC for Staphylococcus aureus ATCC 29213 in presence of 95% rat serum ultrafiltrate; format: functional; outline: as §3
[9] = Protein binding in human serum by broth microdilution method; format: ADME, cell-free; details: read-out: PB (converted); outline: as §2
Staphylococcus aureus [10] = experiment: Antibacterial activity against Staphylococcus aureus ATCC 29213 grown in CAMHB medium by broth microdilution method in presence of 50 ug/ml CaCl2 and 95% dog serum ultrafiltrate; format: functional; outline: as §1
Staphylococcus aureus [11] = experiment: Ratio of MIC for Staphylococcus aureus ATCC 29213 grown in CAMHB medium in presence of 95% human serum to MIC for Staphylococcus aureus ATCC 29213 in presence of 95% human serum ultrafiltrate; format: functional; outline: as §3
Staphylococcus aureus [12] = experiment: Antibacterial activity against Staphylococcus aureus ATCC 29213 grown in CAMHB medium by broth microdilution method in presence of 50 ug/ml CaCl2 and 95% human serum ultrafiltrate; format: functional; outline: as §1
Staphylococcus aureus [13] = experiment: Ratio of MIC for Staphylococcus aureus ATCC 29213 grown in CAMHB medium in presence of 95% mouse serum to MIC for Staphylococcus aureus ATCC 29213 in presence of 95% mouse serum ultrafiltrate; format: functional; outline: as §3
Staphylococcus aureus [14] = experiment: Antibacterial activity against Staphylococcus aureus ATCC 29213 grown in CAMHB medium by broth microdilution method in presence of 50 ug/ml CaCl2 and 95% mouse serum ultrafiltrate; format: functional; outline: as §1
Staphylococcus aureus [15] = experiment: Antibacterial activity against Staphylococcus aureus ATCC 29213 grown in CAMHB medium by broth microdilution method in presence of 50 ug/ml CaCl2 and 95% mouse serum; format: functional; outline: as §1
Staphylococcus aureus [16] = experiment: Antibacterial activity against Staphylococcus aureus ATCC 29213 grown in CAMHB medium by broth microdilution method in presence of 50 ug/ml CaCl2 and 95% human serum; format: functional; outline: as §1
Staphylococcus aureus [17] = experiment: Antibacterial activity against Staphylococcus aureus ATCC 29213 grown in CAMHB medium by broth microdilution method in presence of 50 ug/ml CaCl2 and 95% rat serum ultrafiltrate; format: functional; outline: as §1

## CCCCCCCCCC(=O)N[C@@H](Cc1c[nH]c2ccccc12)C(=O)N[C@H](CC(N)=O)C(=O)N[C@@H](CC(=O)O)C(=O)N[C@@H]1C(=O)NCC(=O)N[C@@H](CCCN)C(=O)N[C@@H](CC(=O)O)C(=O)N[C@H](C)C(=O)N[C@@H](CC(=O)O)C(=O)NCC(=O)N[C@H](CO)C(=O)N[C@@H]([C@H](C)CC(=O)O)C(=O)N[C@@H](CC(=O)c2ccccc2N)C(=O)O[C@@H]1C
Staphylococcus aureus [1]
  MIC: 2.5 µg/mL
Staphylococcus aureus [2]
  MIC: 1.56 µg/mL
[3]
  fraction unbound: 0.24
Staphylococcus aureus [4]
  Ratio: 3.9
[5]
  fraction unbound: 0.255
[6]
  fraction unbound: 0.344
Staphylococcus aureus [7]
  MIC: 0.975 µg/mL
Staphylococcus aureus [8]
  Ratio: 2.9
[9]
  fraction unbound: 0.171
Staphylococcus aureus [10]
  MIC: 0.638 µg/mL
Staphylococcus aureus [11]
  Ratio: 5.8
Staphylococcus aureus [12]
  MIC: 0.513 µg/mL
Staphylococcus aureus [13]
  Ratio: 4.2
Staphylococcus aureus [14]
  MIC: 3 µg/mL
Staphylococcus aureus [15]
  MIC: 12.5 µg/mL
Staphylococcus aureus [16]
  MIC: 3 µg/mL
Staphylococcus aureus [17]
  MIC: 0.538 µg/mL
